# Shown are actives, neighbours in structure and some others; about 3.5% of the full set was active somewhere.
# RGS4 block: RGS4 inhibitors, primary screen, cell-based, HEK293 M3R inducible RGS4, calcium flux. Regulator of G-protein signaling 4 (Homo sapiens), P49798. Fluo-4 calcium flux; active compounds read high; triggered by carbachol at its EC20. B-score at 10 µM. actives 0.45% (n = 310,000). AID 463165, 2010;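 active means B-score, a plate-corrected calcium signal, over three deviations above library mean, with baseline fluorescence within five deviations of library mean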;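 further: RGS4 expression induced by doxycycline in cells with stable M3 receptor; B-score is computed from the integrated fluorescence ratio over baseline after carbachol; higher B-score means a larger calcium signal and so more RGS4 inhibition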
# Target sequence (P49798 whole entry, looked up): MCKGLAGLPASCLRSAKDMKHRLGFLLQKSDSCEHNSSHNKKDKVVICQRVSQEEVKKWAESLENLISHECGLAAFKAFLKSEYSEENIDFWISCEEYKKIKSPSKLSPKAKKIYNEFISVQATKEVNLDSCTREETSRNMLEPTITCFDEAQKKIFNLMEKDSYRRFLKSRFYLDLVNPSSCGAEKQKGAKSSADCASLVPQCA
# RGS4 act: RGS4 potentiators or activators, primary screen, cell-based, HEK293 M3R inducible RGS4, calcium flux | carbachol calcium flux Fluo4; active compounds read low | B-score at 10 µM | actives 0.92% (n = 310,000) | AID 463111, 2010;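 active means B-score of the integrated calcium signal more than 4 SD below the library mean, with starting fluorescence not abnormally high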;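 further: negative B-score means reduced calcium response which marks RGS4 activation or potentiation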
#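 Reagent: ECmax carbachol challenge; Test system: M3R-expressing HEK293 line, RGS4 induced by doxycycline; Schedule: overnight RGS4 induction, 30 min dye load 37 °C, 20 min compound RT; Detection: calcium dye Fluo4 fluorescence; Read-out: Agonist-evoked peak-minus-minimum fluorescence over baseline, integrated ratio, B score.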
# MrgX1 agonist: agonists of human MrgX1 receptor, primary screen, HEK293 cells, Fluo-4 calcium flux | AID 588627, 2011 | B-score at 10 µM | actives 0.44% (n = 310,000) | Fluo-4 calcium fluorescence, agonist mode; active compounds read high;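 active means calcium response B-score plate-corrected fluorescence ratio at least 3 library SD, with starting fluorescence B-score inside 5 SD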
# Target sequence (Q96LB2 whole entry, looked up): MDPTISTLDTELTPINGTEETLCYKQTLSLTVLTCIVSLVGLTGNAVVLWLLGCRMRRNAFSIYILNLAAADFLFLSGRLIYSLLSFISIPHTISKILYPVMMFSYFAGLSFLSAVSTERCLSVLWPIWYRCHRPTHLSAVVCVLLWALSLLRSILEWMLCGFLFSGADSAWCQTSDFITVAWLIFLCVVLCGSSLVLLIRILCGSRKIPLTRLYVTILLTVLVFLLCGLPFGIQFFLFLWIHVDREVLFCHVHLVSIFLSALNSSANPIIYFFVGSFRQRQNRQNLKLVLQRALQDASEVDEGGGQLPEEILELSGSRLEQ
#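 System: HEK293 cells stably expressing human MrgX1 receptor; Dosing: test compound in the initial addition of three; Schedule: overnight plating, then 30 min 37 °C plus 30 min room-temperature dye loading; Detection: kinetic calcium dye fluorescence, Fluo-4 NW; Controls: per-plate positive and negative controls for Z′ factor.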
# MrgX1 antag: antagonists of human MrgX1 receptor, primary screen, HEK293 cells, Fluo-4 calcium flux | Mas-related G-protein coupled receptor member X1 (Homo sapiens), Q96LB2 | BAM8-22 antagonism; active compounds read low | B-score at 10 µM | actives 1.3% (n = 310,000);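 active means calcium-response B-score plate-corrected more than 3 library SD below zero, starting fluorescence within 5 deviations, no agonist response on first addition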;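 further: peak minus trough fluorescence over baseline after final BAM8-22 challenge near maximal dose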
# MrgX1 allo act: positive allosteric modulators of MrgX1, primary screen, HEK293 cells, Fluo-4 calcium flux. FDSS; active compounds read high. actives 0.63% (n = 310,000). B-score at 10 µM. Mas-related G-protein coupled receptor member X1 (Homo sapiens), Q96LB2. AID 588675, 2011;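 active means plate-corrected calcium response at least 3 library SD above typical, normal starting fluorescence, not activating the receptor alone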;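 further: compound read alongside a low EC10 to EC30 dose of BAM8-22 agonist; peak minus trough fluorescence over baseline measured at the second addition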
# MrgX1 ag reconf: MrgX1 receptor agonists, duplicate retest, confirmation, HEK293 cells, Fluo-4 calcium flux | activation, % at 10 µM | actives 78% (n = 600) | Fluo-4 calcium fluorescence, FDSS | shares compounds with MrgX1 agonist;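 active means calcium signal rise, corrected for plate position, at least 3 library SD high, with starting brightness within 5 such deviations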
# HEK293 Ca flux: nonspecific calcium signal in parental HEK293, confirmation, counter-screen for MrgX1 antagonist project, parental HEK293 cells, Fluo-4 calcium flux; fluorescence ratio F(max-min)/F0 at 10 µM; shares compounds with MrgX1 antag; actives 2% (n = 4,000); AID 624111, 2012; Fluo-4 calcium fluorescence, FDSS;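 active means duplicate-averaged calcium fluorescence ratio at least three times the standard deviation of buffer wells, a nonspecific response in parental cells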
# HEK293 Ca counter: calcium response in parental HEK293 cells, primary screen, counter-screen for MrgX1 allosteric activator project, cell-based, Fluo-4 calcium flux, duplicate; shares compounds with MrgX1 antag; Fluo-4 fluorescence ratio; active compounds read high; fluorescence ratio F(max-min)/F0 at 10 µM; actives 0.4% (n = 4,000); AID 624114, 2012;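 active means calcium fluorescence ratio, averaged over duplicates, at least 3 SD of the buffer-well ratio, meaning a nonspecific response in receptor-free cells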;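 further: untransfected parental HEK293 lacking MrgX1 used as counterscreen for MrgX1 allosteric activators; fluorescence change taken during the second addition on a kinetic imager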
# HEK293 Ca cntr2: calcium response in parental HEK293 cells, primary screen, counter-screen for MrgX1 agonist project, cell-based, Fluo-4 calcium flux, duplicate, agonist mode. Fluo-4 calcium fluorescence (FDSS); active compounds read high. actives 8.7% (n = 4,000). shares compounds with MrgX1 antag. fluorescence ratio F(max-min)/F0 at 10 µM;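 active means calcium fluorescence ratio at least three times the spread of buffer wells, meaning a non-specific response in parental cells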
# An asterisk follows results filed as active; i = inactive; nt = no result given.
SMILES,RGS4 block,RGS4 act,MrgX1 agonist,MrgX1 antag,MrgX1 allo act,MrgX1 ag reconf,HEK293 Ca flux,HEK293 Ca counter,HEK293 Ca cntr2
Cc1ccc(-c2nn(-c3ccccc3)cc2CSC(=N)N)cc1,i,i,43*,i,i,182%*,i,i,i
O=c1[nH][nH]c(-c2ccccc2)c1C=Nc1ccc(OC(F)(F)F)cc1,i,i,33*,i,i,184%*,i,i,i
Cc1cc(C(=O)CS(=O)(=O)c2ccc(Cl)cc2)cc(C)c1O,i,i,i,i,i,nt,nt,nt,nt
O/N=C/c1cn(-c2ccccc2)nc1-c1ccccc1,i,i,i,i,i,nt,nt,nt,nt
CCN1C(=O)c2ccc(C(=O)Nc3ccc(O)cc3C)cc2C1=O,i,i,i,i,i,nt,nt,nt,nt
Cc1ccc(S(=O)(=O)NC(=O)c2ccccc2C)cc1,i,i,i,i,i,nt,nt,nt,nt
Cc1cc(OC(=O)c2ccccc2)n(CCC#N)n1,i,i,38*,i,i,195%*,i,i,i
CC1(c2ccc(OC(F)F)cc2)NC(=O)N(CC(=O)Nc2cccnc2Cl)C1=O (stereo unspecified),i,i,33*,i,i,137%*,i,i,47*
COc1cc(=O)[nH]c(SCC(=O)Nc2ccc3ccccc3c2)n1,i,i,i,i,i,nt,nt,nt,nt
CCCCCN=C(N)N/N=C/c1c[nH]c2ccc(OC)cc12,i,i,75*,i,i,488%*,i,i,137*
Cc1cc(C)c(C(N)=O)c(Nc2cccc(Cl)c2)n1,i,i,i,i,i,nt,nt,nt,nt
COc1cc(/C=C2\SC(=Nc3ccccc3)NC2=O)cc(Cl)c1O,i,i,84*,i,i,i,0.39*,i,139*
O=C1Nc2ccccc2C(=O)C1(Cl)Cc1ccccc1 (stereo unspecified),i,i,32*,i,i,199%*,i,i,i
O=C(Nc1nnc(-c2ccc3c(c2)CCCC3)o1)c1ccccc1,i,i,28*,i,i,140%*,i,i,51*
CCn1nc(NS(=O)(=O)c2ccc(NC(C)=O)cc2)c2cc3cccc(C)c3nc21,i,i,i,i,i,nt,nt,nt,nt
COc1cc(/C=C2\C(=N)N3N=CSC3=NC2=O)ccc1OS(=O)(=O)c1ccccc1,i,i,73*,i,i,383%*,i,i,77*
CC1=Nc2ccc(C)c3nc(C)cc(c23)N1c1ccc(C)cc1,i,i,38*,i,i,191%*,i,i,i
Cc1nc(NCCCn2ccnc2)c2ccccc2n1,i,i,i,i,i,nt,nt,nt,nt
CC(NC(=O)c1cccc(S(=O)(=O)N2CCN(Cc3ccccc3)CC2)c1)c1ccc(Br)cc1 (stereo unspecified),i,i,i,i,i,nt,nt,nt,nt
Cn1c(=O)c(=O)n(C)c2cc(S(=O)(=O)N3CCC(Cc4ccccc4)CC3)ccc21,i,i,i,i,i,nt,nt,nt,nt
CCCc1cc(=O)oc2cc(OCC(=O)NCCc3c[nH]c4ccccc34)ccc12,i,i,i,i,i,nt,nt,nt,nt
CN1CCc2c(sc3c2C(=O)NC(c2ccc(-c4ccc(Cl)cc4)o2)N3)C1 (stereo unspecified),i,i,31*,i,i,i,i,i,i
COC(=O)c1cccc(-c2ccc(C(c3c(C)[nH][nH]c3=O)c3c(C)[nH][nH]c3=O)o2)c1,i,i,43*,i,i,192%*,i,i,46*
Cc1ccc(-n2ncc3c(NCc4ccc5c(c4)OCO5)ncnc32)c(C)c1,i,i,32*,i,i,224%*,i,i,48*
CC(=O)N/N=c1\sc2ccccc2n1C,i,i,i,i,i,nt,nt,nt,nt
SMILES,RGS4 block,RGS4 act,MrgX1 agonist,MrgX1 antag,MrgX1 allo act,MrgX1 ag reconf,HEK293 Ca flux,HEK293 Ca counter,HEK293 Ca cntr2
C=C(C)Cn1c(-c2ccccc2)nc2ccccc21,i,i,31*,i,i,131%*,i,i,i
COc1ccccc1C(=O)NCC(=O)N/N=C(\C)Cc1ccccc1,i,i,i,i,i,nt,nt,nt,nt
Cc1cc(C)c(S(=O)(=O)NCC2CCC(C(=O)NCCCN3CCC(C)CC3)CC2)c(C)c1 (stereo unspecified),i,i,i,i,i,nt,nt,nt,nt
CC(C)(C)c1ccc(S(=O)(=O)/N=C2\C=C(NS(=O)(=O)c3ccccc3)C(=O)c3ccccc32)cc1,i,i,27*,i,i,80%*,i,i,57*
Cc1ccc(-c2n[nH]c(=O)c3ccccc23)cc1S(=O)(=O)Nc1ccccc1,i,i,30*,i,i,206%*,i,i,45*
COC(=O)Cc1nc(NC(=O)c2cccs2)sc1C,i,i,28*,i,i,149%*,i,i,i
Cn1c(=O)c2[nH]c(C3CCCC3)nc2n(C)c1=O,i,i,36*,i,i,i,i,i,i
CCc1cc(=O)[nH]c(SCCC(F)=C(F)F)n1,i,i,i,i,i,nt,nt,nt,nt
N=c1c(S(=O)(=O)c2ccc(Cl)cc2)cc2c(=O)n3ccccc3nc2n1Cc1ccco1,i,i,i,i,i,nt,nt,nt,nt
CC[C@@H](C(=O)[C@@H](C)[C@@H](O)[C@H](C)CCc1ccc(C)c(O)c1C(=O)O)[C@H]1O[C@](CC)([C@H]2CC[C@](O)(CC)[C@H](C)O2)C[C@@H]1C,i,i,147*,i,i,909%*,i,i,198*
O=C1Cc2ccccc2Sc2c(OCCN3CCCCC3)cccc21,i,i,27*,i,i,203%*,i,i,i
